# Assay results taken from ChEMBL document CHEMBL2163331, “Multidrug resistance reversal and apoptosis induction in human colon cancer cells by some flavonoids present in citrus plants” (J Nat Prod, 2012).
# Active and inactive are the calls of the source. The rule behind the calls is not given here.
# Assays:
# [1] = target: T1, ATP-dependent translocase ABCB1 (Homo sapiens, UniProt P08183); test: Inhibition of p-glycoprotein in human LoVo/DX cells assessed accumulation of rhodamine 123 at 5 to 100 uM after 60 mins by fluorescence assay; settings: 1 h
# T1 sequence (P08183 whole entry): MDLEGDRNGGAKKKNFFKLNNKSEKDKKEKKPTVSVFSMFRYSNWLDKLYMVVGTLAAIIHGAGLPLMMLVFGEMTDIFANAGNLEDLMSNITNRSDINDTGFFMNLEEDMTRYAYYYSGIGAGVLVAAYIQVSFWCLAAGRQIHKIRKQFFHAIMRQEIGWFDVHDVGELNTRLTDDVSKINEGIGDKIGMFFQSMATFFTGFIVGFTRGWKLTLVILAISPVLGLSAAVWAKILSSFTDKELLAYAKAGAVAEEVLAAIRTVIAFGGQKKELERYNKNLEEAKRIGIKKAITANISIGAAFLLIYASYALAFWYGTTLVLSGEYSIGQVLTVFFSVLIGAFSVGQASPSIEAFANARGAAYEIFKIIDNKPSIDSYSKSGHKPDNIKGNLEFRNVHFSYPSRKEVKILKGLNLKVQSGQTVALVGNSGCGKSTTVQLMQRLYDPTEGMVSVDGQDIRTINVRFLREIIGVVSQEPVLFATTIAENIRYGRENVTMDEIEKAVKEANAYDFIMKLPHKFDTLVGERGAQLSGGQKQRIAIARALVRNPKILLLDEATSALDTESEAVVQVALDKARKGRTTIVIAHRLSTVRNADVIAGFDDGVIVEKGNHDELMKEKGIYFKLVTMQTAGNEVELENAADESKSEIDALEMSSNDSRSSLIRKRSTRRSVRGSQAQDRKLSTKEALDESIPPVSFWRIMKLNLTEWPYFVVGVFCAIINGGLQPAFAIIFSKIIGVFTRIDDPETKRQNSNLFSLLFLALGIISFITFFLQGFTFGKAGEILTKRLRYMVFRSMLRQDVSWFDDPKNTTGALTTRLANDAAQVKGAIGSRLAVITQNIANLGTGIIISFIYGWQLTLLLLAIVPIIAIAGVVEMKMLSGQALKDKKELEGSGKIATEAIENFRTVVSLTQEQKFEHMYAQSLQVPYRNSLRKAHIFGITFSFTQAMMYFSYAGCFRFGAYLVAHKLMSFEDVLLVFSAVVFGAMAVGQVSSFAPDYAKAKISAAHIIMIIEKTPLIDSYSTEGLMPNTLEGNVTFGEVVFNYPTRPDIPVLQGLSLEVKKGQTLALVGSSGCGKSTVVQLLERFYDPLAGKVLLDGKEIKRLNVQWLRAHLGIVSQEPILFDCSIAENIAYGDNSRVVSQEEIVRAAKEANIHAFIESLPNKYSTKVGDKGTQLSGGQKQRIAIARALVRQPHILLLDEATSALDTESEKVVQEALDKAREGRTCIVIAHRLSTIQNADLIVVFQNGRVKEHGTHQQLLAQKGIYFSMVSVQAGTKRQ
# [2] = test system: LoVo/DX; test: Cytotoxicity against human drug-resistant LoVo/DX cells after 72 hrs by SRB assay; assay type: functional, cell-based
# In short: (§1)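 Cells seeded at 30 000/well, attached 60 min at 37 °C, then compound added in an equal volume of medium and incubated 72 h. Read by sulforhodamine B at A492. Survival = A492 treated / A492 medium-only control × 100%. DMSO was at most 0.3% in samples. Triplicate experiments, means ± SD, Student's t test.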
# [3] = Induction of apoptosis in human […] cells assessed as necrotic cells at 100 uM after 48 hrs by annexin-V and propidium iodide staining based flow cytometry (reference value: 9.57 +/- 2.83%); assay type: functional
# [4] = test system: LoVo; test: Induction of apoptosis in human drug-sensitive LoVo cells assessed as necrotic cells at 100 uM after 48 hrs by annexin-V and propidium iodide staining based flow cytometry (reference value: 10.44 +/- 3.23%); assay type: functional
# [5] = test system: LoVo; test: Cytotoxicity against human drug-sensitive LoVo cells after 72 hrs by SRB assay; assay type: functional, cell-based
# In short: as §1
# [6] = Induction of apoptosis in human […] cells assessed as apoptotic cells at 100 uM after 48 hrs by annexin-V and propidium iodide staining based flow cytometry (reference value: 6.16 +/- 1.67%); assay type: functional
# [7] = test system: LoVo; test: Induction of apoptosis in human drug-sensitive LoVo cells assessed as apoptotic cells at 100 uM after 48 hrs by annexin-V and propidium iodide staining based flow cytometry (reference value: 6.68 +/- 1.77%); assay type: functional
# [8] = test system: LoVo; test: Induction of apoptosis in human drug-sensitive LoVo cells assessed as apoptotic cells at 15 uM after 48 hrs by annexin-V and propidium iodide staining based flow cytometry (reference value: 6.68 +/- 1.77%); assay type: functional
# [9] = test system: LoVo; test: Induction of apoptosis in human drug-sensitive LoVo cells assessed as activation of caspase-3 at 15 uM after 48 hrs relative to control; assay type: functional
# In short: (§2)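 LoVo (sensitive) or LoVo/Dx (doxorubicin-selected; kept in 100 ng/mL doxorubicin) cells, 800 000/well, attached 24 h, then exposed to compound in fresh medium for 48 h. Cells scraped and pelleted. Caspase-3 activity read colorimetrically at A405 as pNA released from DEVD-pNA (commercial kit). Reported as ratio of treated to medium-only control. Triplicate, means ± SD, Student's t test.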
# [10] = Induction of apoptosis in human […] cells assessed as necrotic cells at 15 uM after 48 hrs by annexin-V and propidium iodide staining based flow cytometry (reference value: 9.57 +/- 2.83%); assay type: functional
# [11] = Induction of apoptosis in human […] cells assessed as apoptotic cells at 15 uM after 48 hrs by annexin-V and propidium iodide staining based flow cytometry (reference value: 6.16 +/- 1.67%); assay type: functional
# [12] = test system: LoVo; test: Induction of apoptosis in human drug-sensitive LoVo cells assessed as necrotic cells at 15 uM after 48 hrs by annexin-V and propidium iodide staining based flow cytometry (reference value: 10.44 +/- 3.23%); assay type: functional
# [13] = Induction of apoptosis in human […] cells assessed as activation of caspase-3 at 15 uM after 48 hrs relative to control; assay type: functional
# In short: as §2
# [14] = target: T1, ATP-dependent translocase ABCB1; test: Inhibition of p-glycoprotein in human LoVo/DX cells assessed nuclear accumulation of doxorubicin at 100 uM after 60 mins by fluorescence assay; assay type: cell-based; settings: 1 h
# In short: (§3)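 Cells seeded at 15 000/well and cultured 48 h. Fresh F12 medium with 50 μM doxorubicin (plus 100 μM modulator) added for 60 min at 37 °C. Cells washed, then imaged by fluorescence microscopy (40× objective, excitation 528−553 nm, emission 578−633 nm) under identical illumination.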
# [15] = target: T1, ATP-dependent translocase ABCB1; test: Inhibition of p-glycoprotein in human LoVo/DX cells assessed accumulation of rhodamine 123 at 75 to 100 uM after 60 mins by fluorescence assay; assay type: cell-based; settings: 1 h
# In short: (§4)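 Cells at 300 000/mL in serum- and phenol red-free medium, preincubated 15 min at room temperature with modulator (5−100 μM). Rhodamine 123 then added (final 2 μM) for 60 min at 37 °C. Washed cells read by flow cytometry (488 nm excitation, 530/30 nm), 5000 events. FIR = (LoVo/Dx treated/control)/(LoVo treated/control). Triplicate.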
# [16] = test system: LoVo; test: Inhibition of doxorubicin intracellular accumulation in human LoVo cells at 100 uM after 60 mins by fluorescence assay; assay type: functional, cell-based
# In short: as §3
# [17] = Induction of apoptosis in human […] cells assessed as apoptotic cells at 25 uM after 48 hrs by annexin-V and propidium iodide staining based flow cytometry (reference value: 6.16 +/- 1.67%); assay type: functional
# [18] = Induction of apoptosis in human […] cells assessed as necrotic cells at 75 uM after 48 hrs by annexin-V and propidium iodide staining based flow cytometry (reference value: 9.57 +/- 2.83%); assay type: functional
# [19] = Induction of apoptosis in human […] cells assessed as activation of caspase-3 at 75 uM after 48 hrs relative to control; assay type: functional
# In short: (§5)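 Cells seeded at 800 000/well and allowed to attach 24 h. Compound added in fresh medium, then 48 h incubation. Cells scraped and centrifuged, and caspase-3 activity measured colorimetrically by pNA release from DEVD-pNA (A405) with a kit. Result expressed as a ratio to a medium-only control. Triplicate, means ± SD.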
# [20] = test system: LoVo; test: Induction of apoptosis in human drug-sensitive LoVo cells assessed as activation of caspase-3 at 25 uM after 48 hrs relative to control; assay type: functional
# In short: as §5
# [21] = test system: LoVo; test: Induction of apoptosis in human drug-sensitive LoVo cells assessed as activation of caspase-3 at 100 uM after 48 hrs relative to control; assay type: functional
# In short: as §5
# [22] = Induction of apoptosis in human […] cells assessed as activation of caspase-3 at 25 uM after 48 hrs relative to control; assay type: functional
# In short: as §5
# [23] = test system: LoVo; test: Induction of apoptosis in human drug-sensitive LoVo cells assessed as necrotic cells at 25 uM after 48 hrs by annexin-V and propidium iodide staining based flow cytometry (reference value: 10.44 +/- 3.23%); assay type: functional
# [24] = test system: LoVo; test: Induction of apoptosis in human drug-sensitive LoVo cells assessed as necrotic cells at 75 uM after 48 hrs by annexin-V and propidium iodide staining based flow cytometry (reference value: 10.44 +/- 3.23%); assay type: functional
# [25] = test system: LoVo; test: Induction of apoptosis in human drug-sensitive LoVo cells assessed as apoptotic cells at 25 uM after 48 hrs by annexin-V and propidium iodide staining based flow cytometry (reference value: 6.68 +/- 1.77%); assay type: functional
# [26] = test system: LoVo; test: Inhibition of rhodamine 123 accumulation in human LoVo cells at 75 to 100 uM after 60 mins by fluorescence assay; assay type: functional, cell-based
# In short: as §4
# [27] = Induction of apoptosis in human […] cells assessed as activation of caspase-3 at 100 uM after 48 hrs relative to control; assay type: functional
# In short: as §5
# [28] = test system: LoVo; test: Potentiation of doxorubicin-induced cytotoxicity in human LoVo cells at 5 uM after 72 hrs by SRB assay; assay type: functional, cell-based
# In short: (§6)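 Doxorubicin cytotoxicity measured with and without 5 μM modulator by SRB over 72 h. Cells seeded at 30 000/well and attached 60 min at 37 °C before treatment. Survival taken as A492 treated / A492 control × 100%. Three experiments, means ± SD, Student's t test (p < 0.05).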
# [29] = test system: LoVo; test: Induction of apoptosis in human drug-sensitive LoVo cells assessed as apoptotic cells at 75 uM after 48 hrs by annexin-V and propidium iodide staining based flow cytometry (reference value: 6.68 +/- 1.77%); assay type: functional
# [30] = Induction of apoptosis in human […] cells assessed as necrotic cells at 25 uM after 48 hrs by annexin-V and propidium iodide staining based flow cytometry (reference value: 9.57 +/- 2.83%); assay type: functional
# [31] = Induction of apoptosis in human […] cells assessed as apoptotic cells at 75 uM after 48 hrs by annexin-V and propidium iodide staining based flow cytometry (reference value: 6.16 +/- 1.67%); assay type: functional
# [32] = test system: LoVo; test: Induction of apoptosis in human drug-sensitive LoVo cells assessed as activation of caspase-3 at 75 uM after 48 hrs relative to control; assay type: functional
# In short: as §5
# [33] = target: T1, ATP-dependent translocase ABCB1; test: Inhibition of p-glycoprotein in human LoVo/DX cells assessed as potentiation of doxorubicin-induced cytotoxicity at 5 uM after 72 hrs by SRB assay; assay type: cell-based
# In short: as §6
Structure (SMILES),inhibition (INH) [1],Activity [2],Activity [3] [%],Activity [4] [%],Activity [5],Activity [6] [%],Activity [7] [%],further results
COc1ccc([C@@H]2CC(=O)c3c(O)cc(OC)cc3O2)cc1,Not Active,Active,17.74,17.82,Active,9.67,14.1,
CC[C@@]1(O)C(=O)OCc2c1cc1n(c2=O)Cc2cc3ccccc3nc2-1 [CAMPTOTHECIN],,,,,,,,Activity [8]: 17.61%; Ratio [9]: 3.4; Activity [10]: 17.96%; Activity [11]: 17.56%; Activity [12]: 23.81%; Ratio [13]: 3.83
O=C1c2c(O)cc(O)cc2O[C@H](c2ccc(O)cc2)[C@H]1O [DIHYDROKAEMPFEROL],Not Active,Active,6.83,10.02,Active,9.38,10.96,
O=C1C[C@@H](c2ccc(O)cc2)Oc2cc(O)cc(O)c21 [NARINGENIN],Not Active,Active,5.65,8.16,Active,6.98,15.44,
COc1cc(O)c2c(c1)O[C@H](c1ccc(O)cc1)CC2=O [SAKURANETIN],Not Active,Active,18.89,25.28,Active,4.87,18.16,
COc1ccc(-c2cc(=O)c3c(OC)c(OC)c(OC)c(OC)c3o2)cc1 [TANGERETIN],,Active,21.75,23.75,Active,23.05,15.19,inhibition (INH) [14]: Active; inhibition (INH) [15]: Active; inhibition [16]: inactive; Activity [17]: 13.87%; Activity [18]: 17.45%; Ratio [19]: 2.37; Ratio [20]: 1.04; Ratio [21]: 2.17; Ratio [22]: 2.08; Activity [23]: 25.82%; Activity [24]: 29.61%; Activity [25]: 11.57%; inhibition [26]: inactive; Ratio [27]: 2.71; Activity [28]: inactive; Activity [29]: 12.83%; Activity [30]: 17.55%; Activity [31]: 13.35%; Ratio [32]: 2.06; Activity [33]: Active
